Article PMC5743405 (International Journal of Oncology, 2017)
Like-named read-outs stand apart in the source and are kept apart here.

Legend:
[1] = test system: CCR2; experiment: PathHunter β-arrestin; assay type: cell-based; details: antagonist mode, 6 μM
How it was run: (§1)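 β-Arrestin recruitment assay: the enzyme acceptor is fused to β-arrestin and the ED fragment to the GPCR. Recruitment restores β-galactosidase, read by chemiluminescence. % activity = 100% × (test − vehicle)/(max control ligand − vehicle). % inhibition = 100% × (1 − (test − vehicle)/(EC80 control − vehicle)). An agonist hit needs >30% activity and RLU > baseline + 3×SD. An antagonist hit needs >35% inhibition and RLU < EC80 RLU − 3×SD.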

[2] = test system: NPY1R; experiment: PathHunter β-arrestin; assay type: cell-based; details: antagonist mode, 6 μM
How it was run: (§2)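 Vendor-run (DiscoveRx) PathHunter enzyme fragment complementation. β-Arrestin carries the EA fragment and the receptor carries ED; recruitment restores β-gal activity, read by chemiluminescence (RLU). Agonist % activity = vehicle-subtracted RLU relative to max control ligand (gpcrMAX) or to vehicle (orphanMAX). Antagonist % inhibition = 100% × (1 − vehicle-subtracted sample RLU / vehicle-subtracted EC80 agonist control RLU).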

[3] = test system: GPR119; experiment: PathHunter β-arrestin; assay type: cell-based; details: 6 μM
How it was run: as §2

[4] = test system: TLR1; experiment: RT2 qPCR primer assay, JJ012 cells; assay type: cell-based, human
How it was run: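 RNA was extracted, checked by spectrophotometry and reverse-transcribed. Custom RT2 SYBR-Green primer assays were run on three samples in technical triplicate. Ct was normalised to mean GAPDH/ACTB, ΔΔCt taken versus control, and fold change = 2^−ΔΔCt.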

[5] = test system: CALCRL-RAMP1; experiment: PathHunter β-arrestin; assay type: cell-based; details: antagonist mode, 6 μM
How it was run: as §1

[6] = test system: P2RY12; experiment: PathHunter β-arrestin; assay type: cell-based; details: 6 μM
How it was run: (§3)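 β-Arrestin recruitment to GPCR read by β-galactosidase fragment complementation and chemiluminescence. Agonist: % = 100 × (test − vehicle)/(max control ligand − vehicle), hit at >30% and RLU > baseline + 3 SD. Antagonist, against EC80 agonist: % inhibition = 100 × (1 − (test − vehicle)/(EC80 − vehicle)), hit at >35% and RLU < EC80 − 3 SD.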

[7] = test system: ADRA2B; experiment: PathHunter β-arrestin; assay type: cell-based; details: antagonist mode, 6 μM
How it was run: as §1

[8] = test system: CALCRL-RAMP3; experiment: PathHunter β-arrestin; assay type: cell-based; details: antagonist mode, 6 μM
How it was run: as §1

[9] = test system: DRD2L; experiment: PathHunter β-arrestin; assay type: cell-based; details: antagonist mode, 6 μM
How it was run: (§4)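 Engineered cells express the receptor fused to one β-galactosidase fragment (ED) and β-arrestin fused to the complementing fragment (EA). Receptor activation recruits β-arrestin, which restores enzyme activity, and this is read by chemiluminescence (RLU). Agonist % activity is 100% × (test − vehicle)/(maximal control ligand − vehicle). Antagonist mode is challenged with an EC80 control agonist, and % inhibition is 100% × (1 − (test − vehicle)/(EC80 − vehicle)). Hits require >30% activity or >35% inhibition, plus a 3×SD RLU margin.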

[10] = test system: HTR1B; experiment: PathHunter β-arrestin; assay type: cell-based; details: antagonist mode, 6 μM
How it was run: as §2

[11] = test system: TLR6; experiment: immunocytochemistry, colocalization with TLR6, JJ012 cells; assay type: cell-based, human; details: TLR6 yellow (DyLight 550), PRP-1 green (Alexa Fluor 488)
[12] = test system: BRS3; experiment: PathHunter β-arrestin; assay type: cell-based; details: antagonist mode, 6 μM
How it was run: as §1

[13] = test system: OXER1; experiment: PathHunter β-arrestin; assay type: cell-based; details: agonist mode, 6 μM
[14] = test system: tumor suppressor miRNAs and onco-miRNAs; details: JJ012 cell line; ref [7]; cited from earlier work
[15] = test system: MCHR2; experiment: PathHunter β-arrestin; assay type: cell-based; details: 6 μM
How it was run: as §2

[16] = test system: CXCR7; experiment: PathHunter β-arrestin; assay type: cell-based; details: antagonist mode, 6 μM
How it was run: as §4

[17] = test system: CRHR1; experiment: PathHunter β-arrestin; assay type: cell-based; details: 6 μM
How it was run: as §4

[18] = test system: VIPR1; experiment: PathHunter β-arrestin; assay type: cell-based; details: antagonist mode, 6 μM
[19] = test system: orphan receptors; experiment: orphanMAX β-arrestin panel, agonist mode; assay type: cell-based; details: summary of Table III
[20] = test system: C5L2; experiment: PathHunter β-arrestin; assay type: cell-based; details: antagonist mode, 6 μM
How it was run: as §1

[21] = test system: CRHR2; experiment: PathHunter β-arrestin; assay type: cell-based; details: antagonist mode, 6 μM
How it was run: as §4

[22] = test system: G1/S phase cell cycle progression; details: chondrosarcoma, cited from earlier work
[23] = test system: OPRM1; experiment: PathHunter β-arrestin; assay type: cell-based; details: 6 μM
How it was run: as §3

[24] = test system: GPCR receptors; experiment: PathHunter β-arrestin gpcrMAX panel, agonist mode; assay type: cell-based; details: summary of Table I
How it was run: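 β-Arrestin fused to the EA fragment and GPCR fused to the ED fragment; recruitment restores β-galactosidase, read by chemiluminescence. % agonist = 100 × (mean test − mean vehicle)/(mean max control ligand − mean vehicle). Hit requires >30% activity and mean RLU above baseline + 3 × baseline SD.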

[25] = test system: P2RY4; experiment: PathHunter β-arrestin; assay type: cell-based; details: agonist mode, 6 μM
[26] = test system: P2RY2; experiment: PathHunter β-arrestin; assay type: cell-based; details: 6 μM
How it was run: as §3

[27] = test system: EDG5; experiment: PathHunter β-arrestin; assay type: cell-based; details: 6 μM
How it was run: as §4

[28] = test system: TLR6; experiment: western blot, JJ012 cells; assay type: cell-based, human; details: vs untreated control, overnight incubation
[29] = test system: CALCR-RAMP2; experiment: PathHunter β-arrestin; assay type: cell-based; details: agonist mode, 6 μM
How it was run: as §1

[30] = test system: NTSR1; experiment: PathHunter β-arrestin; assay type: cell-based; details: antagonist mode, 6 μM
How it was run: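 GPCR-ED fusion and β-arrestin-EA fusion; arrestin recruitment restores β-galactosidase, read by chemiluminescence. Antagonist mode uses EC80 agonist challenge. % inhibition = 100 × (1 − (test − vehicle RLU)/(EC80 control − vehicle RLU)). Hit requires >35% inhibition and mean RLU below EC80 RLU − 3 × EC80 SD.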

[31] = test system: P2RY1; experiment: PathHunter β-arrestin; assay type: cell-based; details: 6 μM
How it was run: as §3

## Proline rich polypeptide 1 [PRP-1]
[1]
  % Inhibition: −3%
[2]
  % Inhibition: 4%
[3]; agonist mode
  % Activity: 3%
[3]; antagonist mode
  % Inhibition: −1%
[4]; 10 μg/ml PRP-1, heat map, average Ct, technical triplicates
  gene expression: well expressed
[4]; qRT-PCR
  fold change (∆Ct): did not report significant fold change
[5]
  % Inhibition: 4%
[6]; agonist mode
  % Activity: 1%
[6]; antagonist mode
  % Inhibition: 8%
[7]
  % Inhibition: 2%
[8]
  % Inhibition: 1%
[9]
  % Inhibition: 2%
[10]
  % Inhibition: 4%
[11]
  colocalization with TLR6: nuclear and cytoplasmic colocalization with PRP-1 is demonstrated
[12]
  % Inhibition: 4%
[13]
  % Activity: −2%
[14]
  miRNA regulation: upregulate tumor suppressor miRNAs and downregulate onco-miRNAs
[15]; agonist mode
  % Activity: 1%
[15]; antagonist mode
  % Inhibition: −3%
[16]
  % Inhibition: −2%
[17]; agonist mode
  % Activity: 1%
[17]; antagonist mode
  % Inhibition: 1%
[18]
  % Inhibition: −9%
[19]
  orphan receptor agonism: neither that this peptide was agonist for orphan receptors
[20]
  % Inhibition: −5%
[21]
  % Inhibition: −2%
[22]; ref [4],[5]
  cell cycle progression: halting G1/S phase cell cycle progression
[22]; ref [6]
  cell cycle progression: halts cell cycle progression in G1/S transition
[23]; agonist mode
  % Activity: 1%
[23]; antagonist mode
  % Inhibition: −2%
[24]
  GPCR coupling, agonist mode: no indication that PRP-1 was G protein coupled
[25]
  % Activity: −1%
[26]; agonist mode
  % Activity: 2%
[26]; antagonist mode
  % Inhibition: −4%
[27]; agonist mode
  % Activity: 1%
[27]; antagonist mode
  % Inhibition: −8%
[28]
  protein expression: increased in dose-dependent manner
[29]
  % Activity: 2%
[30]
  % Inhibition: −1%
[31]; agonist mode
  % Activity: −1%
[31]; antagonist mode
  % Inhibition: 1%
